{
  "source": "ChEMBL document CHEMBL1255501",
  "about": "“Heteroresistance of Cryptococcus gattii to fluconazole” (2010)",
  "key": {"[1]": {"system": "Cryptococcus gattii species complex", "experiment": "Antimicrobial activity against Cryptococcus gattii serotype C isolate NIH187 assessed as concentration required for heteroresistance", "format": "functional, Cryptococcus bacillisporus"}, "[2]": {"system": "Cryptococcus gattii species complex", "experiment": "Antimicrobial activity against Cryptococcus gattii serotype B isolate NIH281 assessed as concentration required for heteroresistance", "format": "functional, Cryptococcus bacillisporus", "in_short": "(§1)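 Fluconazole spot test: 10-fold serial dilutions of each single-colony-purified strain spotted on YPD agar alone and YPD agar with fluconazole at 4 to 128 μg/ml. The level of heteroresistance to fluconazole (LHF) is the lowest drug concentration at which minor resistant subpopulations emerge within the spot.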"}, "[3]": {"system": "Cryptococcus gattii species complex", "experiment": "Antimicrobial activity against Cryptococcus gattii serotype C isolate H0058-1-2023 assessed as heteroresistant isolates at 2 ug/ml", "format": "functional, Cryptococcus bacillisporus", "in_short": "(§2)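 Population analysis: saline cell suspensions (1 × 103 to 4 × 10^3 CFU/ml) plated on plain YPD agar or YPD agar with various fluconazole concentrations; growth recorded after 72 h at 30°C; percentage of resistant subpopulation at each drug level calculated relative to drug-free plate growth.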"}, "[4]": {"system": "Cryptococcus gattii species complex", "experiment": "Antimicrobial activity against Cryptococcus gattii serotype C isolate H0058-1-78 assessed as heteroresistant isolates at 8 ug/ml", "format": "functional, Cryptococcus bacillisporus", "in_short": "as §2"}, "[5]": {"system": "Cryptococcus gattii species complex", "experiment": "Antimicrobial activity against fluconazole-resistant Cryptococcus gattii serotype B isolate RB14 at 256 ug/ml", "format": "functional, organism-based", "conditions": "Cryptococcus bacillisporus"}, "[6]": {"system": "Cryptococcus gattii species complex", "experiment": "Antimicrobial activity against Cryptococcus gattii serotype B isolate NIH198 assessed as heteroresistant isolates at 8 ug/ml", "format": "functional, Cryptococcus bacillisporus", "in_short": "(§3)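 Population analysis: cells suspended in sterile saline at 1 × 10³ to 4 × 10³ CFU/ml and plated on plain YPD agar or YPD agar with various fluconazole concentrations. Plates incubated at 30°C for 72 h. The resistant subpopulation at each concentration is recorded as a percentage of the population.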"}, "[7]": {"system": "Cryptococcus gattii species complex", "experiment": "Antimicrobial activity against Cryptococcus gattii serotype B isolate NIH189 assessed as heteroresistant isolates at 8 ug/ml", "format": "functional, Cryptococcus bacillisporus", "in_short": "as §3"}, "[8]": {"system": "Cryptococcus gattii species complex", "experiment": "Antimicrobial activity against Cryptococcus gattii serotype C isolate NIH257 assessed as heteroresistant isolates at 2 ug/ml", "format": "functional, Cryptococcus bacillisporus", "in_short": "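Cell suspensions of 1 × 10^3 to 4 × 10^3 CFU/ml were made in sterile saline and plated on plain YPD agar or YPD agar with various fluconazole concentrations. Plates were incubated at 30°C for 72 h, and the percentage of resistant subpopulation emerging was recorded.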"}, "[9]": {"system": "Cryptococcus gattii species complex", "experiment": "Antimicrobial activity against Cryptococcus gattii serotype B isolate NIH286 assessed as heteroresistant isolates at 8 ug/ml", "format": "functional, Cryptococcus bacillisporus", "in_short": "as §3"}, "[10]": {"system": "Cryptococcus gattii species complex", "experiment": "Antimicrobial activity against Cryptococcus gattii serotype B isolate NIH184 assessed as heteroresistant isolates at 16 ug/ml", "format": "functional, Cryptococcus bacillisporus", "in_short": "as §3"}, "[11]": {"system": "Cryptococcus gattii species complex", "experiment": "Antimicrobial activity against Cryptococcus gattii serotype B isolate NIH767 assessed as concentration required for heteroresistance", "format": "functional, Cryptococcus bacillisporus", "in_short": "as §1"}, "[12]": {"system": "Cryptococcus gattii species complex", "experiment": "Antimicrobial activity against Cryptococcus gattii serotype C isolate NIH18 assessed as heteroresistant isolates at 4 ug/ml", "format": "functional, Cryptococcus bacillisporus", "in_short": "as §2"}, "[13]": {"system": "Cryptococcus gattii species complex", "experiment": "Antimicrobial activity against Cryptococcus gattii serotype B isolate NIH412 assessed as heteroresistant isolates at 4 ug/ml", "format": "functional, Cryptococcus bacillisporus", "in_short": "as §3"}, "[14]": {"system": "Cryptococcus gattii species complex", "experiment": "Antimicrobial activity against Cryptococcus gattii serotype B isolate NIH184 assessed as concentration required for heteroresistance", "format": "functional, Cryptococcus bacillisporus", "in_short": "as §1"}, "[15]": {"system": "Cryptococcus gattii species complex", "experiment": "Antimicrobial activity against Cryptococcus gattii serotype B isolate NIH286 assessed as heteroresistant isolates at 4 ug/ml", "format": "functional, Cryptococcus bacillisporus", "in_short": "as §3"}, "[16]": {"system": "Cryptococcus gattii species complex", "experiment": "Antimicrobial activity against Cryptococcus gattii serotype B isolate NIH76 assessed as concentration required for heteroresistance", "format": "functional, Cryptococcus bacillisporus", "in_short": "as §1"}, "[17]": {"system": "Cryptococcus gattii species complex", "experiment": "Antimicrobial activity against Cryptococcus gattii serotype B isolate B4506 assessed as heteroresistant isolates at 2 ug/ml", "format": "functional, Cryptococcus bacillisporus", "in_short": "as §3"}, "[18]": {"system": "Cryptococcus gattii species complex", "experiment": "Antimicrobial activity against Cryptococcus gattii serotype C isolate H0058-1-2023 assessed as concentration required for heteroresistance", "format": "functional, Cryptococcus bacillisporus"}, "[19]": {"system": "Cryptococcus gattii species complex", "experiment": "Antimicrobial activity against Cryptococcus gattii serotype B isolate RB-9 assessed as concentration required for heteroresistance", "format": "functional, Cryptococcus bacillisporus"}, "[20]": {"system": "Cryptococcus gattii species complex", "experiment": "Antimicrobial activity against Cryptococcus gattii serotype B isolate NIH190 assessed as heteroresistant isolates at 2 ug/ml", "format": "functional, Cryptococcus bacillisporus", "in_short": "as §3"}, "[21]": {"system": "Cryptococcus gattii species complex", "experiment": "Antimicrobial activity against Cryptococcus gattii serotype B isolate NIH190 assessed as heteroresistant isolates at 4 ug/ml", "format": "functional, Cryptococcus bacillisporus", "in_short": "as §3"}, "[22]": {"system": "Cryptococcus gattii species complex", "experiment": "Antimicrobial activity against Cryptococcus gattii serotype C isolate NIH113 assessed as heteroresistant isolates at 8 ug/ml", "format": "functional, Cryptococcus bacillisporus", "in_short": "as §2"}, "[23]": {"system": "Cryptococcus bacillisporus", "experiment": "Antimicrobial activity against Cryptococcus gattii serotype C isolate NIH191 assessed as heteroresistant isolates at 32 ug/ml", "format": "functional", "in_short": "as §2"}, "[24]": {"system": "Cryptococcus gattii species complex", "experiment": "Antimicrobial activity against Cryptococcus gattii serotype B isolate NIH409 assessed as concentration required for heteroresistance", "format": "functional, Cryptococcus bacillisporus", "in_short": "as §1"}, "[25]": {"system": "Cryptococcus gattii species complex", "experiment": "Antimicrobial activity against Cryptococcus gattii serotype B isolate RB-3 assessed as concentration required for heteroresistance", "format": "functional, Cryptococcus bacillisporus"}},
  "note": "Active and inactive are the calls of the source. The calls are words filed in the database; no cut-off is given here.",
  "data": [
    {"smiles": "OC(Cn1cncn1)(Cn1cncn1)c1ccc(F)cc1F", "note": "[FLUCONAZOLE]", "values": [
      {"measurement": "Activity", "setting": "[1]", "value": 32, "unit": "µg/mL"},
      {"measurement": "Activity", "setting": "[2]", "value": 4, "unit": "µg/mL"},
      {"measurement": "Activity", "setting": "[3]", "value": 100, "unit": "%"},
      {"measurement": "Activity", "setting": "[4]", "value": 100, "unit": "%"},
      {"measurement": "Activity", "setting": "[5]", "value": "inactive"},
      {"measurement": "Activity", "setting": "[6]", "value": 100, "unit": "%"},
      {"measurement": "Activity", "setting": "[7]", "value": 100, "unit": "%"},
      {"measurement": "Activity", "setting": "[8]", "value": 100, "unit": "%"},
      {"measurement": "Activity", "setting": "[9]", "value": 100, "unit": "%"},
      {"measurement": "Activity", "setting": "[10]", "value": 35, "unit": "%"},
      {"measurement": "Activity", "setting": "[11]", "value": 32, "unit": "µg/mL"},
      {"measurement": "Activity", "setting": "[12]", "value": 100, "unit": "%"},
      {"measurement": "Activity", "setting": "[13]", "value": 0.07, "unit": "%"},
      {"measurement": "Activity", "setting": "[14]", "value": 16, "unit": "µg/mL"},
      {"measurement": "Activity", "setting": "[15]", "value": 100, "unit": "%"},
      {"measurement": "Activity", "setting": "[16]", "value": 32, "unit": "µg/mL"},
      {"measurement": "Activity", "setting": "[17]", "value": 100, "unit": "%"},
      {"measurement": "Activity", "setting": "[18]", "value": 32, "unit": "µg/mL"},
      {"measurement": "Activity", "setting": "[19]", "value": 32, "unit": "µg/mL"},
      {"measurement": "Activity", "setting": "[20]", "value": 100, "unit": "%"},
      {"measurement": "Activity", "setting": "[21]", "value": 100, "unit": "%"},
      {"measurement": "Activity", "setting": "[22]", "value": 100, "unit": "%"},
      {"measurement": "Activity", "setting": "[23]", "value": 20, "unit": "%"},
      {"measurement": "Activity", "setting": "[24]", "value": 32, "unit": "µg/mL"},
      {"measurement": "Activity", "setting": "[25]", "value": 8, "unit": "µg/mL"}
    ]}
  ]
}
